Assay results as given in ChEMBL document CHEMBL1148541, “Biological evaluation of 1-alkyl-3-phenylthioureas as orally active HDL-elevating agents” (Bioorg Med Chem Lett, 2006).

Columns and labels:
Assay type in all cases: functional
Rattus norvegicus [1] = test: Increase of HDL level in cholesterol-fed male rats by FPLC method at 70 mg/kg/day relative to control
Method in brief: (§1)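 Groups of six male Sprague–Dawley rats on a cholesterol diet received drug in the diet, ad libitum, for 8 days. Serum lipoproteins separated by FPLC, adapted for robotic automation, and cholesterol quantitated enzymatically by colorimetry. HDL given as % change versus untreated controls, with significance set at p < 0.05.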

Rattus norvegicus [2] = test: Increase of HDL level in cholesterol-fed male rats by ultracentrifugation method at 70 mg/kg/day relative to control
Method in brief: (§2)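 Cholesterol-fed male Sprague–Dawley rats, six per group, given drug in the diet ad libitum for 8 days. Serum lipoproteins separated by classical ultracentrifugation and HDL cholesterol measured by an enzymatic colorimetric method. Expressed as % change versus untreated controls, with significance set at p < 0.05.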

Rattus norvegicus [3] = test: Weight gain in cholesterol-fed male rats at 70 mg/kg/day relative to control
Method in brief: (§3)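 Groups of six male Sprague–Dawley rats on a cholesterol diet received the compound in the diet, ad libitum, over 8 days. Body weight gain is reported as % change relative to untreated controls.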

Rattus norvegicus [4] = test: Increase of total cholesterol level in cholesterol-fed male rats at 70 mg/kg/day relative to control
Method in brief: (§4)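 Dietary (ad libitum) dosing of groups of six male Sprague–Dawley rats on a cholesterol diet for 8 days. Serum total cholesterol was quantitated enzymatically by a colorimetric method and expressed as % change relative to untreated controls, with significance at p < 0.05.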

Rattus norvegicus [5] = test: Triglyceride level in cholesterol-fed male rats at 70 mg/kg/day relative to control
Method in brief: (§5)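 Male Sprague–Dawley rats on a cholesterol diet, in groups of six, received the compound in the diet ad libitum for 8 days. Serum triglycerides are expressed as % change relative to untreated controls, with significance at p < 0.05 versus controls.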

Rattus norvegicus [6] = test: Increase of Apolipoprotein A-I level in cholesterol-fed male rats at 70 mg/kg/day relative to control
Method in brief: (§6)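 Drug mixed into diet, fed ad libitum for 8 days to groups of six male Sprague–Dawley rats on a cholesterol diet. Serum Apo A-I measured by SDS–polyacrylamide gel electrophoresis or by rat competition ELISA. Reported as % change versus untreated controls, with significance set at p < 0.05.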

Rattus norvegicus [7] = test: Increase of total cholesterol level in cholesterol-fed male rats at 73 mg/kg/day relative to control; method in brief: as §4
Rattus norvegicus [8] = test: Increase of Apolipoprotein A-I level in cholesterol-fed male rats at 73 mg/kg/day relative to control; method in brief: as §6
Rattus norvegicus [9] = test: Increase of HDL level in cholesterol-fed male rats by ultracentrifugation method at 73 mg/kg/day relative to control
Method in brief: (§7)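 Compound given in the diet, ad libitum, to groups of six male Sprague–Dawley rats on a cholesterol diet for 8 days. Serum lipoproteins were separated by classical ultracentrifugation, and HDL cholesterol was quantitated by an enzymatic colorimetric method. Results are reported as % change relative to untreated controls, with significance at p < 0.05 versus controls.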

Rattus norvegicus [10] = test: Increase of HDL level in cholesterol-fed male rats by FPLC method at 73 mg/kg/day relative to control; method in brief: as §1
Rattus norvegicus [11] = test: Triglyceride level in cholesterol-fed male rats at 73 mg/kg/day relative to control; method in brief: as §5
Rattus norvegicus [12] = test: Weight gain in cholesterol-fed male rats at 73 mg/kg/day relative to control; method in brief: as §3
Rattus norvegicus [13] = species on record: Rattus norvegicus; test: Increase in liver enzyme Alanine aminotransferase
Rattus norvegicus [14] = species on record: Rattus norvegicus; test: Increase in liver enzyme Aspartate aminotransferase; design: concentration or dose not given beside the values
Rattus norvegicus [15] = test: Increase of total cholesterol level in cholesterol-fed male rats at 88 mg/kg/day relative to control; method in brief: as §4
Rattus norvegicus [16] = test: Triglyceride level in cholesterol-fed male rats at 88 mg/kg/day relative to control; method in brief: as §5
Rattus norvegicus [17] = test: Increase of HDL level in cholesterol-fed male rats by FPLC method at 88 mg/kg/day relative to control; method in brief: as §1
Rattus norvegicus [18] = test: Increase of Apolipoprotein A-I level in cholesterol-fed male rats at 88 mg/kg/day relative to control; method in brief: as §6
Rattus norvegicus [19] = test: Increase of HDL level in cholesterol-fed male rats by ultracentrifugation method at 88 mg/kg/day relative to control; method in brief: as §7
Rattus norvegicus [20] = test: Weight gain in cholesterol-fed male rats at 88 mg/kg/day relative to control; method in brief: as §3
Rattus norvegicus [21] = test: Increase of total cholesterol level in cholesterol-fed male rats at 81 mg/kg/day relative to control; method in brief: as §4
Rattus norvegicus [22] = test: Increase of HDL level in cholesterol-fed male rats by FPLC method at 81 mg/kg/day relative to control; method in brief: as §1
Rattus norvegicus [23] = test: Weight gain in cholesterol-fed male rats at 81 mg/kg/day relative to control; method in brief: as §3
Rattus norvegicus [24] = test: Increase of Apolipoprotein A-I level in cholesterol-fed male rats at 81 mg/kg/day relative to control; method in brief: as §6
Rattus norvegicus [25] = test: Increase of HDL level in cholesterol-fed male rats by ultracentrifugation method at 81 mg/kg/day relative to control; method in brief: as §7
Rattus norvegicus [26] = test: Triglyceride level in cholesterol-fed male rats at 81 mg/kg/day relative to control; method in brief: as §5
Rattus norvegicus [27] = test: Triglyceride level in cholesterol-fed male rats at 71 mg/kg/day relative to control; method in brief: as §5
Rattus norvegicus [28] = test: Increase of HDL level in cholesterol-fed male rats by ultracentrifugation method at 71 mg/kg/day relative to control; method in brief: as §2
Rattus norvegicus [29] = test: Increase of HDL level in cholesterol-fed male rats by FPLC method at 71 mg/kg/day relative to control; method in brief: as §1
Rattus norvegicus [30] = test: Increase of total cholesterol level in cholesterol-fed male rats at 71 mg/kg/day relative to control; method in brief: as §4
Rattus norvegicus [31] = test: Weight gain in cholesterol-fed male rats at 71 mg/kg/day relative to control; method in brief: as §3
Rattus norvegicus [32] = test: Triglyceride level in cholesterol-fed male rats at 82 mg/kg/day relative to control; method in brief: as §5
Rattus norvegicus [33] = test: Increase of HDL level in cholesterol-fed male rats by FPLC method at 82 mg/kg/day relative to control; method in brief: as §1
Rattus norvegicus [34] = test: Increase of HDL level in cholesterol-fed male rats by ultracentrifugation method at 82 mg/kg/day relative to control; method in brief: as §7
Rattus norvegicus [35] = test: Increase of total cholesterol level in cholesterol-fed male rats at 82 mg/kg/day relative to control; method in brief: as §4
Rattus norvegicus [36] = test: Increase of Apolipoprotein A-I level in cholesterol-fed male rats at 82 mg/kg/day relative to control; method in brief: as §6
Rattus norvegicus [37] = test: Weight gain in cholesterol-fed male rats at 82 mg/kg/day relative to control; method in brief: as §3

CCC/N=C(\S)Nc1cc(Cl)ccc1CC
Activity (Rattus norvegicus [1]): 369%
Activity (Rattus norvegicus [2]): 101%
Activity (Rattus norvegicus [3]): -33%
Activity (Rattus norvegicus [4]): 28%
Activity (Rattus norvegicus [5]): -61%
Activity (Rattus norvegicus [6]): 43%

CC/N=C(\S)Nc1cc(Cl)ccc1C
Activity (Rattus norvegicus [7]): 32%
Activity (Rattus norvegicus [8]): 27%
Activity (Rattus norvegicus [9]): 110%
Activity (Rattus norvegicus [10]): 215%
Activity (Rattus norvegicus [11]): -64%
Activity (Rattus norvegicus [12]): -107%
Activity (Rattus norvegicus [13]): 81%
Activity (Rattus norvegicus [14]): 162%

Cc1ccc(Cl)cc1/N=C(\S)NCC(C)(C)C
Activity (Rattus norvegicus [15]): 3%
Activity (Rattus norvegicus [16]): -66%
Activity (Rattus norvegicus [17]): 196%
Activity (Rattus norvegicus [18]): 89%
Activity (Rattus norvegicus [19]): 122%
Activity (Rattus norvegicus [20]): 7%
Activity (Rattus norvegicus [13]): 111%
Activity (Rattus norvegicus [14]): 49%

CCC(C)(C)/N=C(\S)Nc1cc(Cl)ccc1C
Activity (Rattus norvegicus [21]): -10%
Activity (Rattus norvegicus [22]): 39%
Activity (Rattus norvegicus [23]): 15%
Activity (Rattus norvegicus [24]): 64%
Activity (Rattus norvegicus [25]): 55%
Activity (Rattus norvegicus [26]): -14%

CCC/N=C(\S)Nc1cc(C)ccc1OC
Activity (Rattus norvegicus [27]): -38%
Activity (Rattus norvegicus [28]): 84%
Activity (Rattus norvegicus [29]): 63%
Activity (Rattus norvegicus [30]): 71%
Activity (Rattus norvegicus [31]): -16%

Cc1ccc(Cl)cc1N/C(S)=N/C(C)C(C)(C)C (centres undefined)
Activity (Rattus norvegicus [32]): -35%
Activity (Rattus norvegicus [33]): 109%
Activity (Rattus norvegicus [34]): 93%
Activity (Rattus norvegicus [35]): 15%
Activity (Rattus norvegicus [36]): 34%
Activity (Rattus norvegicus [37]): -24%
